Source: the EternaBench riboswitch data

System: MS2 coat protein
Test: apparent Kd, MS2 coat protein; higher = weaker binding; RNA-MaP array; FMN 200 µM where present
Procedure, shortened: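 Two titrations, one without ligand and one with constant ligand, were run with SNAP-549-labelled MS2 coat protein from 0.7 or 1.5 nM, doubling to 3 µM. The targets were designs transcribed by stalled E. coli RNA polymerase on Illumina sequencing-chip clusters, in 100 mM Tris-HCl pH 7.5, 80 mM KCl, 4 mM MgCl2, BSA, DTT, yeast tRNA and Tween-20. The apparent Kd is the median of filtered per-cluster binding-curve fits, with green signal normalised to red-channel RNA signal and control-cluster median Fmax.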

[1] = designed as: OFF switch for flavin mononucleotide, no ligand
[2] = ligand present: flavin mononucleotide, designed as: OFF switch for flavin mononucleotide
[3] = designed as: ON switch for flavin mononucleotide, no ligand
[4] = ligand present: flavin mononucleotide, designed as: ON switch for flavin mononucleotide

| Sequence | apparent Kd [1] [nM] | apparent Kd [2] [nM] | apparent Kd [3] [nM] | apparent Kd [4] [nM] |
| --- | --- | --- | --- | --- |
| CUUUUGUGAGGAUAUUAGUAGUAAACAAACAAAAUUAUUACUGAGAAGGCACAUGAGGAUCACCCAUGUUCCUC | 39.7 | 637 |  |  |
| CUUUUGUGAGGAUAUUCGUAGUAGGGUCAUGGCACUAUUACGGAGAAGGCACAUGAGGAUCACCCAUGUACCUU | 15.1 | 26.4 |  |  |
| CUUUUGUGAGGAUAUUCGUAGUAGGGUCAUGGCACUAUUAUGGAGAAGGCACAUGAGGAUCACCCAUGUACCUU | 16.6 | 29.3 |  |  |
| CUUUUGUGAGGAUAUUGGUAGUAAAUGAAUAAAAUUAUUACCGAGAAGGCACAUGAGGAUCACCCAUGUUCCUC | 47.7 | 491 |  |  |
| CUUUUUUGAGGAUAUUAGUAGUAAAUAAAUAAAAUUACUACUGAGAAGGCACAUGAGGAUCACCCAUGUUCCUC | 16.3 | 26.9 |  |  |
| GAAAAACAUGAGGAUCACCCAUGUAAGGAUAUGCUGAAAAAACACUGGAAACAGUGCAGCAGAAGGUACAAAAG | 65.1 | 103 |  |  |
| GAACAUGAGGAUCACCCAUGUUCUCCAGAAGGCCGUACAUUUAAAAGUGGAUGGAUUAGUAUUGCGGAGGAUAUGGAGGUGCAA |  |  | 102 | 61.1 |
| GAACCACAUGAGGAUCACCCAUGUCUAAGAAAUUAAGGAUAUGCACAAAAGGAAAUAACUGCAGAAGGUAAACGAA |  |  | 33.4 | 27.4 |
| GAACGUAAAGAGAAGGGCUACUGGUUGAAACCUGCGGCCUCUGGAACAUGAGGAUCACCCAUGUAGCAGGAUAUCUUUGCAUUA | 146 | 18.9 |  |  |
| GAAGCACAUGAGGAUCACCCAUGUAAGGAUAUAUUUCUGGUCCGGCCGGACCAGUACCGUAGAAGGUAUGUAAA | 13.5 | 13.9 |  |  |
| GAAGCACGCAUUAACAUGAGGAUCACCCAUGUCAAAAGACGUGAGGAUAUGGAUCUGAAGAAGAUCCAGAAGGCACUGUGCUAA |  |  | 7.39 | 5.59 |
| GAAGCACGCAUUAACAUGAGGAUCACCCAUGUGAAAACACGUGAGGAUAUCGAUCUGAAGAAGAUCGAGAAGGCACCGUGCUAA |  |  | 5.53 | 5.11 |
| GAAGCCUGAGAGAAGGGCCACAUGAGGAUCACCCAUGUGUGCUCUCCUGUGGCAGGAUAUCUAUGGGCUGACUGGCUAAUCCAU | 6.84 | 4.6 |  |  |
| GAAGUUCUCCAGAAGGCACAUGAGGAUCACCCAUGUAAAAGAGCCUUAAUGUGAGGAUAUGGAAGCUGCUUCAUAGAUGACAUA | 6.61 | 26.5 |  |  |
| GAAUAAUUGAUCCAAUAUAACAACAUGAGGAUCACCCAUGUGCAGGAUAUCGUGUGUGUUAUAUACGAGAAGGGCAAGAACUGU | 729 | 594 |  |  |
| GAAUACCUAGGAUAUACAUGAGGAUCACCCAUGUCAGUAGACUGGGUAAAGUCUCUCAGUAGAAGGAGGACCCG | 109 | 97.8 |  |  |
| GAAUACCUAGGAUAUACAUGAGGAUCACCCAUGUUAAUAUUUGCAUAUUCAUCCUCUGGUAGAAGGAGGAAACU | 16.1 | 14.6 |  |  |
| GAAUAGAAAGAUUAAUAUGAUUACAUGAGGAUCACCCAUGUAUAGGAUAUCGACGUCAAUGACGUCGAGAAGGAUACAUAAUAA | 14.5 | 26.1 |  |  |
| GAAUAGGCAGGAUAUACAUGAGGAUCACCCAUGUGCUUGCGAUCGGCAAGCGAACAACGUAGAAGGGCCUUAAC | 16.2 | 37.3 |  |  |

| Sequence | apparent Kd [1] [nM] | apparent Kd [2] [nM] | apparent Kd [3] [nM] | apparent Kd [4] [nM] |
| --- | --- | --- | --- | --- |
| GAAUAGGCAGGAUAUACAUGAGGAUCACCCAUGUGCUUGCGCUAGGCACGUGAACAACGUAGAAGGGCCUAGAC | 14 | 22.8 |  |  |
| GAAUUCGCAUGAGGAUAUGCACUCAUUUCAUGUGCAGAAGGUAUAUCAUUAGACAUGAGGAUCACCCAUGUAUUGGUCAAUAAC |  |  | 17.8 | 14.8 |
| GACAAACAUGAGGAUCACCCAUGUUCAAACGAACAAGGAUAUGUGUGGAAACCGUACUAUACAGAAGGUGUCUGUC |  |  | 36.5 | 37.7 |
| GACAAGUGAGGAUAUCUGAUGUCUAACUUCGGUUAGACAUCAGAGAAGGCACAUGAGGAUCACCCAUGUCUGUC | 30.7 | 20.8 |  |  |
| GACAGACAUGAGGAUCACCCAUGUGAAAACGUACAAGGAUAUGUGUGGAAACCGUACUAUACAGAAGGUGUCUGUC |  |  | 94.5 | 87 |
| GACAGCGACACAGGAUAUGUCAAUUUUACAUGAGGAUCACCCAUGUCCGAAGCAGAAGGGUGAUCGCGCGCAAACUAAGCCAUG |  |  | 80.5 | 70.5 |
| GACAUCGCAGGAUAUUAUUGUUUGUACAUGAGGAUCACCCAUGUUAAUUGGGUUAAUGUUUAAGAAGGGCGGUGUC | 642 | 557 |  |  |
| GACAUGAGGAUCACCCAUGUCCAACCAGAAGGCCAGGAAUCGGACCCGUGUAUCGGGUUCGAGAUGGAGGAUAUGGGCGCCGAA |  |  | 78.2 | 34.1 |
| GACGUUGGAGGAUAUACACGAGUGCUCAGUUGGCCCGGUCGACAUGAGGAUCACCCAUGUAGAAGGCCGACACU | 17.6 | 22.8 |  |  |
| GACUGCAGAGGAUAUACAUGAGGAUCACCCAUGUGAGAUGCCUGACAGGUGUUGCUGAGUAGAAGGCUGCACUG | 14.1 | 21 |  |  |
| GACUGCCGAGGAUAUACAUGAGGAUCACCCAUGUGCUUCAGCAUCGAAAGAUGCAUGGGUAGAAGGCGGUAGUC | 27.4 | 72 |  |  |
| GACUUGCGCACAGGAUAUCCACGGAGCGGACGUGGAGAAGGGUGACAUGAGGAUCACCCAUGUACGUAAGUCUGGAUCACUUCC |  |  | 49.9 | 37.9 |
| GAGAAGAGGGAAGGAUAUACAUGAGGAUCACCCAUGUAGAUAGGUAUAAUAGGUUGUUGUAGUAUGUAGAAGGUCCGGUUUGUU | 18.9 | 22.5 |  |  |
| GAGACGUCAGGAUAUCUGAUGUCUAACUUCGGUUAGACAUCAGAGAAGGGACAUGAGGAUCACCCAUGUCUCAG | 15.9 | 13.9 |  |  |
| GAGAUGACAGUCAGGAUAUCUGUAGGGCGGACUUAAGAGAAGGGACAUGAGGAUCACCCAUGUGUGAUUGGUUU | 266 | 347 |  |  |
| GAGCGAAAGCUCAAUGUCGAUAGCAGAAGGACACAUGAUAACAUGAAAACAUGAGGAUCACCCAUGUAGGAUAUGCUAUCGACU | 8.57 | 13.9 |  |  |
| GAGCGAAAGCUCAAUGUCGAUAGCAGAAGGACAUGAAAACGUGAAAACACAUGAGGAUCACCCAUGUAGGAUAUGCUAUCGACU | 57.1 | 745 |  |  |
| GAGCGCUGUCGAGAGGAUAUGCGGUGAUGGACAUGAGGAUCACCCAUGUUAGCGAUAGCAUUACGGUAGAAGGCUCUACAGCUGC |  |  | 33.4 | 15.4 |
| GAGGAUAGAGGAUAUGCAUAGAUACGGAUUCGUGUAGUACUACAUGAGGAUCACCCAUGUAGAAGGCUGUCCAG | 12.7 | 22 |  |  |

| Sequence | apparent Kd [1] [nM] | apparent Kd [2] [nM] | apparent Kd [3] [nM] | apparent Kd [4] [nM] |
| --- | --- | --- | --- | --- |
| GAGUCUCUAUUAGAACCGAUACGAACAUGAGGAUCACCCAUGUAGGAUAUGCUAAAAGUUGUGUUGCAGAAGGACAUUUAUCGC | 11.1 | 10.9 |  |  |
| GAGUGACAUGAGGAUCACCCAUGUAAGGAUAUACGGUUGGUAGAGAGAGGGCUAAAGGGUAGAAGGUACGAAGG | 76.7 | 48.7 |  |  |
| GAGUGACAUGAGGAUCACCCAUGUGAGGAUAUCGGACGGACCAAAUUAACAUCCGCCGCGAGAAGGCACAUCGG | 78.7 | 24.5 |  |  |
| GAGUGCUUAGGAUAUACAUGAGGAUCACCCAUGUGCUUCAGCUAGGAGACUAGCAUUGGUAGAAGGAAGUACUC | 14.5 | 48.6 |  |  |
| GAGUGGAAGGCCGCUACAUGAGGAUCACCCAUGUGCUAAGCACAGGAUAUCGCGCGGACCCGGCGCGAGAAGGGUGACGGCCUG |  |  | 463 | 268 |
| GAGUGGAAGGCCGCUACAUGAGGAUCACCCAUGUGCUAAGCACAGGAUAUCGCGCUGGCCCGGCGCGAGAAGGGUGACGGCCUU |  |  | 737 | 283 |
| GAGUGGAGGAGAGGAUAUACAAUGAUAAUCACUGUAGAAGGUUCUAACAUGAGGAUCACCCAUGUAGGACUAUUCCUGAGAGUU |  |  | 12.8 | 10.3 |
| GAGUGGUGGAGAGGAUAUGCAUUGUUAUUCACUGUAGAAGGUUCUAACAUGAGGAUCACCCAUGUAGGACUAUUCCUGUGUUUU |  |  | 13.5 | 11.1 |
| GAGUUACAUGAGGAUCACCCAUGUUGUUGUGGAUAAGGAUAUAUGGUAGGAAGAGGAAUGAUAGAAGGUAUUAGGG |  |  | 46.2 | 40 |
| GAGUUAGAGGGAGGAUAUUGAGAUAGGACACUACGAGAAGGCUUAUAAUAGAUAAACAUGAGGAUCACCCAUGUCAUGUAAUGG | 48.7 | 29.1 |  |  |
| GAGUUUAAGUUUGUCACUUAGAGAGAGGAUAUGGAAAACUUGACAUGAGGAUCACCCAUGUAUAAUCAGAAGGCUCGAGUACGA |  |  | 12.1 | 7.33 |
| GAUACACAUGAGGAUCACCCAUGUGAGGAUAUGCGUACGUUGUCCGUAGGCGACGUGCGCAGAAGGCGCGAGGU | 41.4 | 36.2 |  |  |
| GAUACGUCAGGAUAUCUGAUGUCUAACUUCGGUUAGACAUCAGAGAAGGGACAUGAGGAUCACCCAUGUAUCAA | 42.6 | 56.7 |  |  |
| GAUAGGAUGUGAGGAUAUGCUGAGGAUACUUCAGCAGAAGGCACAUGAGGAUCACCCAUGUACACUUAUCAUAAAUACCCUAUC | 13 | 17.9 |  |  |
| GAUCCGUCUGUUAGGAUAUGCUUUGGGCUUCCGCAGUAGAAGGAACAUGAGGAUCACCCAUGUCCGAUGCCGUC | 33.4 | 43 |  |  |
| GAUCGACAUGAGGAUCACCCAUGUCAGGAUAUCGUCACUGGAGCUUCGGCUCCAGUGACGAGAAGGGACAUAAU | 31.9 | 44.6 |  |  |
| GAUCGCCGUGUCAGGAUAUCUUGUGUACCCACGUUAGAGAAGGGACAUGAGGAUCACCCAUGUACCCUGGCUUU | 20.6 | 20.5 |  |  |
| GAUCUGACAGGAUAUACAUGAGGAUCACCCAUGUGCGAGCUAGCGAAAGCUAGCUCAGGUAGAAGGGUCAGAUC | 12 | 16.4 |  |  |
